In ChEMBL document CHEMBL1641579, “Synthesis and biological evaluation of 7-substituted-1-(3-bromophenylamino)isoquinoline-4-carbonitriles as inhibitors of myosin light chain kinase and epidermal growth factor receptor” (Bioorg Med Chem, 2011):

Columns and labels:
[1] = biological target: T1, Inhibitor of nuclear factor kappa-B kinase subunit epsilon (Homo sapiens) (UniProt Q14164); experiment: Inhibition of IKKepsilon assessed as residual activity at 10 uM
T1 sequence (whole entry): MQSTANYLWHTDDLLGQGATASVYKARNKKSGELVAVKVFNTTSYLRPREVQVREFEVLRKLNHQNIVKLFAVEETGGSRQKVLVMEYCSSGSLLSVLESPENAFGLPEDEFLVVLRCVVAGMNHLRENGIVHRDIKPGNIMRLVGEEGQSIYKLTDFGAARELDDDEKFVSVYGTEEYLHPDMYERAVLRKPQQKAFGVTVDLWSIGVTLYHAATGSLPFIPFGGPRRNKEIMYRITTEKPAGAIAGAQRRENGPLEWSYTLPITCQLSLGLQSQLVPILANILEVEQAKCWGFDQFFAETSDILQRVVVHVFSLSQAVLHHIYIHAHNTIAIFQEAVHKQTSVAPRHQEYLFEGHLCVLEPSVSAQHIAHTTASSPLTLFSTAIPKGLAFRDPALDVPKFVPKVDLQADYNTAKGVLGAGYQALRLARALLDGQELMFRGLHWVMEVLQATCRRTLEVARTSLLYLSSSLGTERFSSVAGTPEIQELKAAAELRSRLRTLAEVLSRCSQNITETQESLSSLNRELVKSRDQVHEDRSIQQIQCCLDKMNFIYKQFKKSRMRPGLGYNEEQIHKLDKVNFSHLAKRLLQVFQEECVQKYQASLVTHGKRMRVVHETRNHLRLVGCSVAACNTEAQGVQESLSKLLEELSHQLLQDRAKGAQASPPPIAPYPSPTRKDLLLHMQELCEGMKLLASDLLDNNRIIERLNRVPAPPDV
Method in brief: (§1)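 Kinase panel screen run as a radioactive activity assay at single compound concentration. Score reported as percent activity remaining relative to DMSO controls (100%).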

[2] = biological target: Serine/threonine-protein kinase PLK1 (Homo sapiens) (UniProt P53350); experiment: Inhibition of PLK1 assessed as residual activity at 10 uM
Chain of Serine/threonine-protein kinase PLK1 (Homo sapiens) (P53350 whole entry): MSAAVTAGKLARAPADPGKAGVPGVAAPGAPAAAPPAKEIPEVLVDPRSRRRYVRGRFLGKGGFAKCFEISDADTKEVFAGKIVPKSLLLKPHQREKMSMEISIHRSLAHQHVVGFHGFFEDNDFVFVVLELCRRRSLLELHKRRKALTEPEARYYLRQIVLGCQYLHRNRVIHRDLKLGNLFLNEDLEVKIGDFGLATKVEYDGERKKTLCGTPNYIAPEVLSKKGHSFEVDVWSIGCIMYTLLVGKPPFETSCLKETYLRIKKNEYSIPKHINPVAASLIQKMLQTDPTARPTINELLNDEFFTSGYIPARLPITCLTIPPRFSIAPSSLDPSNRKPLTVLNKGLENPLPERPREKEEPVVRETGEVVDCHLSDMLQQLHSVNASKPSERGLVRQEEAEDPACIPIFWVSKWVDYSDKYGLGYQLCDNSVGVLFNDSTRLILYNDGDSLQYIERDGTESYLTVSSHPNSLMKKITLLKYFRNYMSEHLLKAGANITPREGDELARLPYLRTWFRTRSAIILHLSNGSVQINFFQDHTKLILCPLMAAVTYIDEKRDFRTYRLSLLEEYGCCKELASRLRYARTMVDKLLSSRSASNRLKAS
Method in brief: (§2)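 Panel screen by radioactive kinase assay at a single inhibitor concentration. Score is the percent activity remaining relative to DMSO controls (100%).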

[3] = biological target: T2, Eukaryotic elongation factor 2 kinase (Homo sapiens) (UniProt O00418); experiment: Inhibition of EF2K assessed as residual activity at 10 uM; method in brief: as §1
T2 sequence (whole entry): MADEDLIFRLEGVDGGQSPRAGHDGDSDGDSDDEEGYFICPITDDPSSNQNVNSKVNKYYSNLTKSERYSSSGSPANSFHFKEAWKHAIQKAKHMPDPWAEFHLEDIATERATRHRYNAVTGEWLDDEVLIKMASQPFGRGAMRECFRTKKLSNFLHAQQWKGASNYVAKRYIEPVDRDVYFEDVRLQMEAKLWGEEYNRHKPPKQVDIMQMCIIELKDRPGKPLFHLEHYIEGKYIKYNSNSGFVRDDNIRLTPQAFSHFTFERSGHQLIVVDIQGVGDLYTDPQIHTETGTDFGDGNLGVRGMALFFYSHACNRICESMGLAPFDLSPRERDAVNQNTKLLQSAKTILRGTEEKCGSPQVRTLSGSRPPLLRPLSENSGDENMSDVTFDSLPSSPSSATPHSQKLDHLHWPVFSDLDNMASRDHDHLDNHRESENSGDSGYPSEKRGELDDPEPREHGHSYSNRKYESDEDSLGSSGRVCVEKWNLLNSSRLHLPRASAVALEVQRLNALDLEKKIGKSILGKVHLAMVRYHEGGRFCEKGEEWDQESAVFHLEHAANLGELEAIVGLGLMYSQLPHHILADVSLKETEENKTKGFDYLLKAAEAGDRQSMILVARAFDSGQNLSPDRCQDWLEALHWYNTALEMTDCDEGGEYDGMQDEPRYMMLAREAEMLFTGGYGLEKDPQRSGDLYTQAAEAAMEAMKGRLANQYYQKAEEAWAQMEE

[4] = biological target: Serine/threonine-protein kinase PAK 2 (Homo sapiens) (UniProt Q13177); experiment: Inhibition of PAK2 assessed as residual activity at 10 uM; method in brief: as §2
Chain of Serine/threonine-protein kinase PAK 2 (Homo sapiens) (Q13177 whole entry): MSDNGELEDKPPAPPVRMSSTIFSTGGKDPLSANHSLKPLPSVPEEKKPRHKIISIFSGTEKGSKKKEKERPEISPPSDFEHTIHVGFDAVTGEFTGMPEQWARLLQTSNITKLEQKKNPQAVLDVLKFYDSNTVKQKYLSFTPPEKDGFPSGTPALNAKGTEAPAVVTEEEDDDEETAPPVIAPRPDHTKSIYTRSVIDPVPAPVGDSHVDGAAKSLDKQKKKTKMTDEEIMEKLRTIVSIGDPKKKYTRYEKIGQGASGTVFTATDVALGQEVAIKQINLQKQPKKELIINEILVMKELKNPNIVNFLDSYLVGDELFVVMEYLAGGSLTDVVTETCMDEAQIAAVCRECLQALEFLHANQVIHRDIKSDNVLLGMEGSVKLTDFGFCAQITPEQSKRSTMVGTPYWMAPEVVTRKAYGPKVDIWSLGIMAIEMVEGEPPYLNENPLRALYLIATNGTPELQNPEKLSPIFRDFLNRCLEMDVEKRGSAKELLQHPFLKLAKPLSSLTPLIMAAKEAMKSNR

[5] = biological target: T3, Serine/threonine-protein kinase Sgk1 (Homo sapiens) (UniProt O00141); experiment: Inhibition of SGK1 assessed as residual activity at 10 uM; method in brief: as §2
T3 sequence (whole entry): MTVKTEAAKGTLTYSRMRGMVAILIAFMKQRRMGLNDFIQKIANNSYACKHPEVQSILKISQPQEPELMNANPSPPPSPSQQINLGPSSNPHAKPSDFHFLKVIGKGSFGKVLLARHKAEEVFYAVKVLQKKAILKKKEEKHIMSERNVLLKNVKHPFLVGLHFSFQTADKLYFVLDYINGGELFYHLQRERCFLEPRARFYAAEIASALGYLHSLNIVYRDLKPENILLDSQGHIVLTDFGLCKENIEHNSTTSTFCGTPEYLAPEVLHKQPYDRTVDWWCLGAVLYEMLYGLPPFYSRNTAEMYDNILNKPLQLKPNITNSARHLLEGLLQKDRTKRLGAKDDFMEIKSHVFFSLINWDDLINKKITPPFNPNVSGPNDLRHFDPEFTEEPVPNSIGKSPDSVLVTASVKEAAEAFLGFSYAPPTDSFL

[6] = biological target: Ephrin type-A receptor 2 (Homo sapiens) (UniProt P29317); experiment: Inhibition of EPHA2 assessed as residual activity at 10 uM; method in brief: as §1
[7] = biological target: Homeodomain-interacting protein kinase 1 (Homo sapiens) (UniProt Q86Z02); experiment: Inhibition of HIPK1 assessed as residual activity at 10 uM; method in brief: as §1
Chain of Homeodomain-interacting protein kinase 1 (Homo sapiens) (Q86Z02 whole entry, looked up): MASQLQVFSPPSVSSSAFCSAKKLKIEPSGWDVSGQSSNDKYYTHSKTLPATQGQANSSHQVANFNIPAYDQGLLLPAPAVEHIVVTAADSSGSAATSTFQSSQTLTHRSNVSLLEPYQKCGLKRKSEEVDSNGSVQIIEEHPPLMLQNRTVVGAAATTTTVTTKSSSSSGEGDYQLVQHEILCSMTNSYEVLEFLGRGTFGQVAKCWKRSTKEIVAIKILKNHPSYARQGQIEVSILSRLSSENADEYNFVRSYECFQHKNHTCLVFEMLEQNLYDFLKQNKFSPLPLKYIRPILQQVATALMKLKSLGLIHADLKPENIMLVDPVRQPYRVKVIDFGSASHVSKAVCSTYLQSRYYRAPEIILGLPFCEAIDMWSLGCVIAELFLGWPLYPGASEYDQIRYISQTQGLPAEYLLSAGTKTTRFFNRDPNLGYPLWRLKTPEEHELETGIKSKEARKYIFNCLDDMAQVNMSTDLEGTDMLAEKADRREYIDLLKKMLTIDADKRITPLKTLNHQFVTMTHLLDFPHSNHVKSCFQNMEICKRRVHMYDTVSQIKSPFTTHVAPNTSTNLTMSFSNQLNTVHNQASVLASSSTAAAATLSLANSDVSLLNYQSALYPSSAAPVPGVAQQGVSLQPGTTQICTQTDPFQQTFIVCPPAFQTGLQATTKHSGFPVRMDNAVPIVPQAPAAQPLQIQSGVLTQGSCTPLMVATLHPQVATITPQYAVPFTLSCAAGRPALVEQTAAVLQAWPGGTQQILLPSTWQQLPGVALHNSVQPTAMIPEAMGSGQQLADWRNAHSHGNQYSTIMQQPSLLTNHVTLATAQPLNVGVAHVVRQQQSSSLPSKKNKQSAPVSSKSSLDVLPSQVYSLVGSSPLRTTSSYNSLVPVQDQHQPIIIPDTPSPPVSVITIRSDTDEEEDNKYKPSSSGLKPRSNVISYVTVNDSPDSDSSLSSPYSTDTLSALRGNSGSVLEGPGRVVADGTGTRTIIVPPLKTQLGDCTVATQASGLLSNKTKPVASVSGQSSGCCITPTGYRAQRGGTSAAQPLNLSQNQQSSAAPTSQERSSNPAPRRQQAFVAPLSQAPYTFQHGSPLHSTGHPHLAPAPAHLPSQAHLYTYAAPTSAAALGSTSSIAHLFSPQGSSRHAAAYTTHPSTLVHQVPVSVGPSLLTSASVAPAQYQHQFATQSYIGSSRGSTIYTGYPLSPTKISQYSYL

[8] = biological target: T4, Interleukin-1 receptor-associated kinase 4 (Homo sapiens) (UniProt Q9NWZ3); experiment: Inhibition of IRAK4 assessed as residual activity at 10 uM; method in brief: as §1
T4 sequence (whole entry): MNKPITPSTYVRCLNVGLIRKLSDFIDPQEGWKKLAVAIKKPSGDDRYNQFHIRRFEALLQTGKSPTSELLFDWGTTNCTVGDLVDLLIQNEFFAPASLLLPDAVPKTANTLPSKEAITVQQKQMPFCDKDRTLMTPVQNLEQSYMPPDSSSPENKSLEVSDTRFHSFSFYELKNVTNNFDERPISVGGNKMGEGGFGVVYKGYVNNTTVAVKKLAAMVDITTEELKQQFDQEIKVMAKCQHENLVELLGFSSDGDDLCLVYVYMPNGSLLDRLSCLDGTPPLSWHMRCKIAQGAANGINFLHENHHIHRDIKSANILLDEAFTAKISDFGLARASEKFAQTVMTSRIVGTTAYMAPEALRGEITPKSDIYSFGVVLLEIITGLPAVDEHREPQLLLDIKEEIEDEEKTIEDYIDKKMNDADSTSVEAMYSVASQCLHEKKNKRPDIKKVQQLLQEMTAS

[9] = biological target: Insulin receptor-related protein (Homo sapiens) (UniProt P14616); experiment: Inhibition of IRR assessed as residual activity at 10 uM; method in brief: as §1
Chain of Insulin receptor-related protein (Homo sapiens) (P14616 whole entry): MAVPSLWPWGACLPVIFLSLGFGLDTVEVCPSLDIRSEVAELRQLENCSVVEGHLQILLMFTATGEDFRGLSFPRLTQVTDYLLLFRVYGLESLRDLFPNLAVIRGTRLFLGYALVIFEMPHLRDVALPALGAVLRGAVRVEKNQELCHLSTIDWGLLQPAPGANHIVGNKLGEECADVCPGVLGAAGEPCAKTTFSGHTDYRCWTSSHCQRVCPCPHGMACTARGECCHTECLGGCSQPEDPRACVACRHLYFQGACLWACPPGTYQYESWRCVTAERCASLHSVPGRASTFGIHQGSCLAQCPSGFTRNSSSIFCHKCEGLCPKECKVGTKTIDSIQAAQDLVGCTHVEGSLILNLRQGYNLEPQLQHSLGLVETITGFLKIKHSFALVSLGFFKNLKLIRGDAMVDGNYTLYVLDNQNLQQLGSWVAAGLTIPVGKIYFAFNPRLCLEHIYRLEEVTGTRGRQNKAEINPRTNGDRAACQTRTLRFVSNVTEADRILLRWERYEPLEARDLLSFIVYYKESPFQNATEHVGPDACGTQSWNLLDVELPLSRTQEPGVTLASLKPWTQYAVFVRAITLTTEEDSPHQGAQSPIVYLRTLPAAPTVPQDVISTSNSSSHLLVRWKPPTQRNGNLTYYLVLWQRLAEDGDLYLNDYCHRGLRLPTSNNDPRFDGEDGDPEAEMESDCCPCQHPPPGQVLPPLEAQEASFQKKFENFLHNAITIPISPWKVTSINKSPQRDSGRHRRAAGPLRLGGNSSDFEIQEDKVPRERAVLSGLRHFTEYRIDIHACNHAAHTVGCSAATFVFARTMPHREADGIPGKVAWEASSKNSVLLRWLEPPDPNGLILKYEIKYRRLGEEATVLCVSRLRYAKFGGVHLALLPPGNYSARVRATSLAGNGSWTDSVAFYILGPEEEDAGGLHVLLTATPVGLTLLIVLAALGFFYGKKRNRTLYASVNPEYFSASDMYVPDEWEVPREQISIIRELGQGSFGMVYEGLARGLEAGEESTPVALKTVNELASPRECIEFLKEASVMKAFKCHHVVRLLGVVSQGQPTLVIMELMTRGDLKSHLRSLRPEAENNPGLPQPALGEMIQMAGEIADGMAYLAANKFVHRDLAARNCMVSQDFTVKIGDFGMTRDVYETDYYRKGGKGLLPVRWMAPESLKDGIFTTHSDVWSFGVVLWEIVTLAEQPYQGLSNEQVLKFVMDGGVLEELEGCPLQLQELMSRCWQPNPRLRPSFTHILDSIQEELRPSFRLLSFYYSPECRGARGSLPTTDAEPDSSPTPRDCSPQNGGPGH

[10] = biological target: Serine/threonine-protein kinase 26 (Homo sapiens) (UniProt Q9P289); experiment: Inhibition of MST4 assessed as residual activity at 10 uM; method in brief: as §2
Chain of Serine/threonine-protein kinase 26 (Homo sapiens) (Q9P289 2-416 limits assumed): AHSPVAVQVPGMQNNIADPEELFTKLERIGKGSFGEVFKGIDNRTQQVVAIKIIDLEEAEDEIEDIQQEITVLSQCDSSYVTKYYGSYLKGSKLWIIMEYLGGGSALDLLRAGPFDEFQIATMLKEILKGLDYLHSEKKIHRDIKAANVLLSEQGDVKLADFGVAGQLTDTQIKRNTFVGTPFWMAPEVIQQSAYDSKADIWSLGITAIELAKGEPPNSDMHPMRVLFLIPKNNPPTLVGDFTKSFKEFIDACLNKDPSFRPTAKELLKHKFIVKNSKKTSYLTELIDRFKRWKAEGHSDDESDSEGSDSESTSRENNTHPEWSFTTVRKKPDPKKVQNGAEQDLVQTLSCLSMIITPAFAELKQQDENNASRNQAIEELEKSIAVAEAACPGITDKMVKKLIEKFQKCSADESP

[11] = biological target: Serine/threonine-protein kinase Nek6 (Homo sapiens) (UniProt Q9HC98); experiment: Inhibition of NEK6 assessed as residual activity at 10 uM; method in brief: as §2
Chain of Serine/threonine-protein kinase Nek6 (Homo sapiens) (Q9HC98 whole entry): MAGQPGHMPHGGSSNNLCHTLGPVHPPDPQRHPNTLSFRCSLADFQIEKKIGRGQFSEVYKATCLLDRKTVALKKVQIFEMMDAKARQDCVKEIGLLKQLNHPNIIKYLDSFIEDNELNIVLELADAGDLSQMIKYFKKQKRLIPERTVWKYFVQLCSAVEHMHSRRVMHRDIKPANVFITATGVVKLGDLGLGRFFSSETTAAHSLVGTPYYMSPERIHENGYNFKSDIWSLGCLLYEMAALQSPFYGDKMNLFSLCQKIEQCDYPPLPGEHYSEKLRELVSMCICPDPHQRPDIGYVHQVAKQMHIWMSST

Activity [1] [%] | Activity [2] [%] | Activity [3] [%] | Activity [4] [%] | Activity [5] [%] | Activity [6] [%] | Activity [7] [%] | Activity [8] [%] | Activity [9] [%] | Activity [10] [%] | Activity [11] [%] | SMILES
80 | 84 | 88 | 81 | 82 | 73 | 100 | 93 | 73 | 81 | 81 | CN(C)C/C=C/C(=O)Nc1ccc2c(C#N)cnc(Nc3cccc(Br)c3)c2c1
91 | 86 | 47 | 90 | 91 | 87 | 83 | 100 | 86 | 92 | 100 | CN1CCN(CCC(=O)Nc2ccc3c(C#N)cnc(Nc4cccc(Br)c4)c3c2)CC1
100 | 69 | 78 | 80 | 82 | 84 | 95 | 98 | 98 | 99 | 100 | CN(C)CCCC(=O)Nc1ccc2c(C#N)cnc(Nc3cccc(Br)c3)c2c1
